Many of the other results were omitted from the sample, so hits are more common in it than they were.
PTEN del growth: PTEN-deleted cell growth suppression. hit rate 1.2% among 140,000. viability, % at 10 µM. HCT116 PTEN-null viability, CellTiter-Glo, 60 h; hits give low values. AID 827;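 active = viability at or below a set limit, 4 SD under the median of all tested compounds, cut at about 3.7% in these data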;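 also: PTEN knockout HCT116 line with beta catenin targeted HCT116 as companion control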
Lung fibro prol: blocks proliferation of human lung fibroblasts; viability, % at 10 µM; hit rate 1.1% among 85,000; LL 47 human lung fibroblast viability, ATP luminescence; hits give low values; AID 719;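 active = viability at or below 50% in the single dose screen; inactive = viability above 50%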;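 also: compound exposure lasted 72 h before the ATP readout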
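Test system: LL 47 human lung fibroblasts / Incubation: 72 h compound exposure at 37 °C after overnight plating / Technique: luminescent ATP detection, CellTiter-Glo / Compound dosing: 0.1% DMSO in all compound wells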
bCat KO growth: beta-catenin-lacking colon tumor cell growth suppression. HCT116 beta-catenin knockout viability, CellTiter-Glo, 60 h; hits give low values. viability, % at 10 µM. hit rate 1.5% among 140,000. AID 818;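 active = viability at or under a set limit, the compound median less 4 SD, cut at about 6% in these data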
HUVEC prolif 384: inhibitors of human endothelial cell proliferation | AID 648 | viability, % at 10 µM (by protocol) | HUVEC proliferation, CellTiter-Glo luminescence, 72 h; hits give low values | hit rate 1.1% among 86,000;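 active = viability at or below 30%; inactive = viability above 30%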
H69AR inhibit: blocks growth of human H69AR lung tumor cells; H69AR lung tumor viability, ATP luminescence, 72 h; hits give low values; viability, % at 10 µM; hit rate 6% among 85,000;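 active = viability at or below 40%; inactive = viability above 40%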;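 also: multidrug resistant small cell line overexpressing MRP-1 efflux transporter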
Candida biofilm: kills Candida albicans biofilms; C. albicans biofilm + clotrimazole, Alamar Blue; inhibition, % at 6 µM; hit rate 0.14% among 85,000; AID 834;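 active = inhibition above 20%; inactive = inhibition below 20%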;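 also: preformed 24 hr biofilms exposed to compound for 48 hr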
Large screens that a line does not name were inactive.

COc1ccc(/C=N/Nc2ncnc(Cl)c2N)cc1OC	none (no result: Lung fibro prol, HUVEC prolif 384, H69AR inhibit, Candida biofilm)
COc1cc(/C=C2\SC(=Nc3ccccc3)N(CCc3c[nH]c4ccccc34)C2=O)ccc1OC(C)C(=O)O (stereo not given)	none (no result: Lung fibro prol, HUVEC prolif 384, H69AR inhibit, Candida biofilm)
CC1(C)CC(=O)C2=C(C1)OC(N)=C(C#N)C2C#Cc1ccccc1 (stereo not given)	H69AR inhibit 1.7
Cc1sc(NC(=O)c2ccco2)c(C(c2cccnc2)N2CCCC2)c1C (stereo not given)	none
COc1ccc(OC)c(NC(=O)NC2(C(F)(F)F)Oc3ccccc3O2)c1	H69AR inhibit 13
COc1cccc(/C=N/Nc2ncnc(Cl)c2N)c1O	PTEN del growth 3.1 (no result: Lung fibro prol, HUVEC prolif 384, H69AR inhibit, Candida biofilm)
CCOC(=O)c1cnc2c(C)cccc2c1NCc1ccco1	none
COc1cccc(-c2nnc(NC(C)=O)o2)c1	none (no result: PTEN del growth, bCat KO growth)
O=C(CS(=O)CC(=O)N(CC(=O)NC1CCCC1)c1ccc2c(c1)OCCO2)Nc1ccc(F)cc1 (stereo not given)	none (no result: Lung fibro prol, HUVEC prolif 384, H69AR inhibit, Candida biofilm)
O=C1c2ccccc2C(=O)N1SC1CCCCC1	H69AR inhibit 0.6
c1ccc(CCc2nn3c(Cc4ccccc4)nnc3s2)cc1	none
O=C(CN1/C(=C(/O)c2ccccc2)C(=O)c2ccccc2S1(=O)=O)c1ccccc1	H69AR inhibit 28
COc1cccc(C(c2nnnn2Cc2ccccc2)N2CCN(C3CCCC3)CC2)c1OC (stereo not given)	H69AR inhibit 19.6
O=S1(=O)N=C2CCCN2C(c2ccc(F)cc2)N1 (stereo not given)	none
CCOC(=O)c1cnc(-n2nc(C)cc2C)nc1NCCc1ccccc1	PTEN del growth 2.9, Lung fibro prol 45, bCat KO growth 2.2, H69AR inhibit 1.9
O=C(CSc1ncnc2c1oc1ccccc12)Nc1cccc(Cl)c1	none
c1ccc(CN2c3ccccc3-c3nc4ccccc4n3C2c2ccccn2)cc1 (stereo not given)	H69AR inhibit 32
COc1ccc(C(=O)n2nc(C)cc2Nc2ccccc2)cc1	none
O=C(c1ccco1)N1CCN(S(=O)(=O)Cc2ccc(Cl)cc2)CC1	none
O=C1C(N2CCOCC2)=C(n2nnc3ccccc32)C(=O)c2ccccc21	PTEN del growth 2.1, Lung fibro prol 2.4, bCat KO growth 2.0, HUVEC prolif 384 2.2, H69AR inhibit 1.4
O=C1S/C(=C/c2ccc(N3CCOCC3)o2)C(=O)N1Cc1ccc(F)cc1	H69AR inhibit 26
Cc1cccc(NC(=O)CSc2nc3ccc(NC(=O)CSc4nnnn4-c4ccccc4)cc3s2)c1C	bCat KO growth 2.3 (no result: Lung fibro prol, HUVEC prolif 384, H69AR inhibit, Candida biofilm)
COc1cc(/C=C/C(=O)c2ccc(C)c([N+](=O)[O-])c2)cc(OC)c1O	PTEN del growth 3.0, bCat KO growth 2.4 (no result: Lung fibro prol, HUVEC prolif 384, H69AR inhibit, Candida biofilm)
CCc1nc2ccccc2c(C(=O)OCC(=O)Nc2ccc(S(=O)(=O)N3CCOCC3)cc2)c1C	H69AR inhibit 28
O=C(CSc1nc2ccccc2[nH]1)Nc1ccccc1N1CCOCC1	none
O=C(/C=C(\O)c1ccc(Cl)cc1)C(=O)NNC(=O)C(O)(c1ccccc1)c1ccccc1	H69AR inhibit 24
COc1ccccc1NC(=O)CN1CCN(C2c3ccccc3-c3ccccc32)CC1	H69AR inhibit 38
N#Cc1c(NCCN)nc(-c2ccccc2)c2c1CCCC2	H69AR inhibit 6.0
O=C(CN1CCN(Cc2ccc(Cl)cc2)CC1)N/N=C/c1c[nH]c2ccccc12	none (no result: Lung fibro prol, HUVEC prolif 384, H69AR inhibit, Candida biofilm)
COc1ccc(Br)cc1C(=O)Nc1ccc(NC(=O)c2ccco2)cc1	none
CCNc1ccc2c(Cl)cc(=O)oc2c1	H69AR inhibit 37
COCC(=O)N(C)C1(c2nnnn2CCOC(=O)Nc2cccc3ccccc23)CCCC1	none
O=C(Nc1sc2c(c1C(=O)NC1CC1)CCCCCC2)c1ccco1	H69AR inhibit 30
COc1ccccc1C(c1nnnn1Cc1ccccc1)N1CCN(C2CCCC2)CC1 (stereo not given)	none
Cc1ccc(-n2nnc3c(=O)n(Cc4cc(C)ccc4C)cnc32)cc1	H69AR inhibit 32.8
COc1ccc(C(=O)Cn2c(Br)nc3c2c(=O)n(C)c(=O)n3C)cc1OC	none
CCn1c(SCC(=O)Nc2ccccc2OC)nc2ccccc2c1=O	none
Cc1ccc(C(=O)Nc2sc3c(c2C(=O)NCc2ccco2)CCCC3)cc1	H69AR inhibit 11
C=CCN(c1cccc(C(F)(F)F)c1)S(=O)(=O)c1cccc(C(=O)OCC(=O)Nc2ccccc2)c1	none (no result: Lung fibro prol, HUVEC prolif 384, H69AR inhibit, Candida biofilm)
Cc1ccccc1NC(=O)c1ccc(Cl)c(NC(=O)c2ccncc2)c1	none (no result: Lung fibro prol, HUVEC prolif 384, H69AR inhibit, Candida biofilm)
COC(=O)c1ccc(CC(=O)c2nc3ccccc3s2)cc1	none (no result: Lung fibro prol, HUVEC prolif 384, H69AR inhibit, Candida biofilm)
C=C(C)C1Cc2c(C)nn(-c3cc(C)c4ccccc4n3)c2C1 (stereo not given)	none (no result: PTEN del growth, bCat KO growth)
COc1cc(OC)cc(C(=O)NC2CCN(CC(=O)Nc3cccc4ccccc34)CC2)c1	H69AR inhibit 39
COC(=O)C/C(C)=N/Nc1ccc(S(=O)(=O)N2CCCC2)cc1[N+](=O)[O-]	none (no result: Lung fibro prol, HUVEC prolif 384, H69AR inhibit, Candida biofilm)
COC(C(=O)NC(C(C)C)C(C)C)c1ccccc1 (stereo not given)	none (no result: Lung fibro prol, HUVEC prolif 384, H69AR inhibit, Candida biofilm)
COc1ccc(NC(=O)CN2CCN(C3c4ccccc4-c4ccccc43)CC2)c(OC)c1	none
Cc1ccccc1NC(=O)c1c(-c2ccccc2)noc1C	none
Cc1ccc(N=Nc2c(N)[nH]n3c(=O)cc(C)nc23)cc1	none (no result: Lung fibro prol, HUVEC prolif 384, H69AR inhibit, Candida biofilm)
CC(C)Cn1c(=O)c(C(=O)Nc2ccncc2)c(O)c2ccccc21	H69AR inhibit 9.8 (no result: PTEN del growth, bCat KO growth)
Cc1cc2nc(-c3ccc(SCC(=O)N4CCc5ccccc54)nc3)[nH]c2cc1C	PTEN del growth 1.0, bCat KO growth 0.8 (no result: Lung fibro prol, HUVEC prolif 384, H69AR inhibit, Candida biofilm)
COc1ccccc1NC(=O)CN1CCN(CC(=O)Nc2ccc3c(c2)OCO3)CC1	H69AR inhibit 9.8
O=C1CSC(c2cn(-c3ccccc3)nc2-c2cc3ccccc3oc2=O)N1Cc1ccccc1 (stereo not given)	H69AR inhibit 24
